Laboratory results taken from ChEMBL document CHEMBL5661968, “Antitumor activity of ZSTK474, a new phosphatidylinositol 3-kinase inhibitor” (J Natl Cancer Inst, 2006).
The source made the active and inactive calls. The calls are words filed in the database; no cut-off is given here.

How the values were obtained:
[1] = test system: B16-F10; assay: Antitumor activity against mouse B16-F10 cells implanted in BDF1 mouse assessed as tumor size relative to control (T/C) at 12 mg/kg, iv administered on day 0 measured after 14 days; details: 336 h
[2] = test system: B16-F10; assay: Antitumor activity against mouse B16-F10 cells implanted in BDF1 mouse assessed as tumor growth inhibition at 50 mg/kg, po administered on day 0,3 and 7 measured after 14 days; format: functional; details: B16-F10, 336 h, time 14 day, read-out: TGI
Summary of the method: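 Male BDF1 mice given 5 × 10^5 B16F10 melanoma cells subcutaneously; dosing began 7 days after inoculation (day 0) in random groups of seven. Tumours were measured by calipers, with TV = (L × W²)/2 and RTV = TVn/TV0. T/C% on day 14 = 100 × mean RTV treated / mean RTV control. Body weight was also recorded.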

[3] = test system: B16-F10; assay: Antitumor activity against mouse B16-F10 cells implanted in BDF1 mouse assessed as tumor size relative to control (T/C) at 100 mg/kg, iv administered on day 0,3 and 7 measured after 14 days; details: 336 h
[4] = Growth inhibition of human HBC4 cells measured after 48 hrs by sulforhodamine B assay; format: functional
Summary of the method: (§1)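 JFCR39 panel lines were grown in RPMI 1640 with 5% FBS, penicillin and streptomycin at 37 °C in 5% CO2. After 48 h of drug exposure, total cellular protein was measured by sulforhodamine B staining. GI50 was calculated by a previously described method.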

[5] = Growth inhibition of human BSY1 cells measured after 48 hrs by sulforhodamine B assay; format: functional; details: BSY-1
Summary of the method: as §1

[6] = Growth inhibition of human HBC5 cells measured after 48 hrs by sulforhodamine B assay; format: functional
Summary of the method: as §1

[7] = test system: MDA-MB-231; assay: Growth inhibition of human MDA-MB-231 cells measured after 48 hrs by sulforhodamine B assay; format: functional
Summary of the method: as §1

[8] = test system: U-251; assay: Growth inhibition of human U-251 cells measured after 48 hrs by sulforhodamine B assay; format: functional
Summary of the method: as §1

[9] = test system: SF-268; assay: Growth inhibition of human SF-268 cells measured after 48 hrs by sulforhodamine B assay; format: functional
Summary of the method: as §1

[10] = test system: SF-295; assay: Growth inhibition of human SF-295 cells measured after 48 hrs by sulforhodamine B assay; format: functional
Summary of the method: as §1

[11] = test system: SF-539; assay: Growth inhibition of human SF-539 cells measured after 48 hrs by sulforhodamine B assay; format: functional
Summary of the method: as §1

[12] = test system: SNB-75; assay: Growth inhibition of human SNB-75 cells measured after 48 hrs by sulforhodamine B assay; format: functional
Summary of the method: as §1

[13] = test system: SNB-78; assay: Growth inhibition of human SNB-78 cells measured after 48 hrs by sulforhodamine B assay; format: functional
Summary of the method: as §1

[14] = test system: HCC 2998; assay: Growth inhibition of human HCC 2998 cells measured after 48 hrs by sulforhodamine B assay; format: functional
Summary of the method: as §1

[15] = test system: KM12; assay: Growth inhibition of human KM12 cells measured after 48 hrs by sulforhodamine B assay; format: functional
Summary of the method: as §1

[16] = test system: HT-29; assay: Growth inhibition of human HT-29 cells measured after 48 hrs by sulforhodamine B assay; format: functional
Summary of the method: as §1

[17] = test system: HCT-15; assay: Growth inhibition of human HCT-15 cells measured after 48 hrs by sulforhodamine B assay; format: functional
Summary of the method: as §1

[18] = test system: HCT-116; assay: Growth inhibition of human HCT-116 cells measured after 48 hrs by sulforhodamine B assay; format: functional
Summary of the method: as §1

[19] = test system: NCI-H23; assay: Growth inhibition of human NCI-H23 cells measured after 48 hrs by sulforhodamine B assay; format: functional
Summary of the method: as §1

[20] = test system: NCI-H226; assay: Growth inhibition of human NCI-H226 cells measured after 48 hrs by sulforhodamine B assay; format: functional
Summary of the method: as §1

[21] = test system: NCI-H522; assay: Growth inhibition of human NCI-H522 cells measured after 48 hrs by sulforhodamine B assay; format: functional
Summary of the method: as §1

[22] = test system: NCI-H460; assay: Growth inhibition of human NCI-H460 cells measured after 48 hrs by sulforhodamine B assay; format: functional
Summary of the method: as §1

[23] = test system: A549; assay: Growth inhibition of human A549 cells measured after 48 hrs by sulforhodamine B assay; format: functional
Summary of the method: as §1

[24] = test system: DMS-273; assay: Growth inhibition of human DMS-273 cells measured after 48 hrs by sulforhodamine B assay; format: functional
Summary of the method: as §1

[25] = test system: DMS-114; assay: Growth inhibition of human DMS-114 cells measured after 48 hrs by sulforhodamine B assay; format: functional
Summary of the method: as §1

[26] = test system: LOX IMVI; assay: Growth inhibition of human LOX IMVI cells measured after 48 hrs by sulforhodamine B assay; format: functional
Summary of the method: as §1

[27] = test system: OVCAR-3; assay: Growth inhibition of human OVCAR-3 cells measured after 48 hrs by sulforhodamine B assay; format: functional
Summary of the method: as §1

[28] = test system: OVCAR-4; assay: Growth inhibition of human OVCAR-4 cells measured after 48 hrs by sulforhodamine B assay; format: functional
Summary of the method: as §1

[29] = test system: OVCAR-5; assay: Growth inhibition of human OVCAR-5 cells measured after 48 hrs by sulforhodamine B assay; format: functional
Summary of the method: as §1

[30] = test system: OVCAR-8; assay: Growth inhibition of human OVCAR-8 cells measured after 48 hrs by sulforhodamine B assay; format: functional
Summary of the method: as §1

[31] = test system: SK-OV-3; assay: Growth inhibition of human SK-OV-3 cells measured after 48 hrs by sulforhodamine B assay; format: functional
Summary of the method: as §1

[32] = test system: RXF 631; assay: Growth inhibition of human RXF 631 cells measured after 48 hrs by sulforhodamine B assay; format: functional
Summary of the method: as §1

[33] = test system: ACHN; assay: Growth inhibition of human ACHN cells measured after 48 hrs by sulforhodamine B assay; format: functional
Summary of the method: as §1

[34] = test system: St-4; assay: Growth inhibition of human St-4 cells measured after 48 hrs by sulforhodamine B assay; format: functional
Summary of the method: as §1

[35] = test system: MKN-1; assay: Growth inhibition of human MKN-1 cells measured after 48 hrs by sulforhodamine B assay; format: functional
Summary of the method: as §1

[36] = test system: MKN-7; assay: Growth inhibition of human MKN-7 cells measured after 48 hrs by sulforhodamine B assay; format: functional
Summary of the method: as §1

[37] = test system: MKN-28; assay: Growth inhibition of human MKN-28 cells measured after 48 hrs by sulforhodamine B assay; format: functional
Summary of the method: as §1

[38] = test system: MKN-45; assay: Growth inhibition of human MKN-45 cells measured after 48 hrs by sulforhodamine B assay; format: functional
Summary of the method: as §1

[39] = test system: MKN-74; assay: Growth inhibition of human MKN74 cells measured after 48 hrs by sulforhodamine B assay; format: functional
Summary of the method: as §1

[40] = test system: DU-145; assay: Growth inhibition of human DU-145 cells measured after 48 hrs by sulforhodamine B assay; format: functional
Summary of the method: as §1

[41] = test system: PC-3; assay: Growth inhibition of human PC-3 cells measured after 48 hrs by sulforhodamine B assay; format: functional
Summary of the method: as §1

[42] = Inhibition of PI3K in human A549 cell lysate preincubated with compound for 5 mins followed by [gamma-32p]-ATP addition measured after 20 mins by immunoprecipitation based liquid scintillation spectroscopic analysis; format: subcellular
Summary of the method: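 PI3K immunoprecipitated with anti-p85 polyclonal antibody and protein G–agarose from A549 lysate (2–4 mg/mL protein), washed, suspended in buffer C (100 mM NaCl, 20 mM Tris pH 7.5) with 200 μg/mL phosphatidylinositol; compound preincubated 5 min at 25 °C; reaction started with [γ-32P]ATP (20 μM final) and 20 mM MgCl2, run 20 min at 25 °C; PI3P separated by TLC, counted by scintillation; activity as % of no-compound cpm.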

[43] = Residual PI3K activity in human A549 cell lysate at 1 uM preincubated with compound for 5 mins followed by [gamma-32p]-ATP addition measured after 20 mins by immunoprecipitation based liquid scintillation spectroscopic analysis relative to control; details: A549, 25 min
[44] = test system: A549; assay: Irreversible inhibition of PI3K in human A549 cell lysate at 1 uM preincubated with compound for 5 mins followed by [gamma-32p]-ATP addition measured after 20 mins by immunoprecipitation based liquid scintillation spectroscopic analysis; format: subcellular; details: time 25.0 min
Summary of the method: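 Class Ia PI3K was immunoprecipitated with anti-p85 antibody from A549 lysate and preincubated 5 min with compound at 1 μM. The mix was split: one aliquot washed four times (100 mM NaCl, 20 mM Tris pH 7.5), the other unwashed. Each aliquot was assayed with phosphatidylinositol 200 μg/mL, [γ-32P]ATP 20 μM final and MgCl2 20 mM final, 25 °C for 20 min. PI3P was separated by TLC, scraped and counted by scintillation, expressed as % of no-compound cpm.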

COc1cccc2c1C(=O)c1c(O)c3c(c(O)c1C2=O)C[C@@](O)(C(=O)CO)C[C@@H]3O[C@H]1C[C@H](N)[C@H](O)[C@H](C)O1 [DOXORUBICIN]
T/C at 12 mg/kg [1]: 24%

O=c1[nH]cc(F)c(=O)[nH]1 [FLUOROURACIL]
inhibition in vivo at 50 mg/kg [2]: 68.3%

CCc1c2c(nc3ccc(OC(=O)N4CCC(N5CCCCC5)CC4)cc13)-c1cc3c(c(=O)n1C2)COC(=O)[C@]3(O)CC [IRINOTECAN]
T/C at 100 mg/kg [3]: 96%

O=c1cc(N2CCOCC2)oc2c(-c3ccccc3)cccc12 [LY-294002]
GI50 [4]: 8.71 µM
GI50 [5]: 5.01 µM
GI50 [6]: 3.98 µM
GI50 [7]: 5.37 µM
GI50 [8]: 15.5 µM
GI50 [9]: 6.61 µM
GI50 [10]: 3.24 µM
GI50 [11]: 3.09 µM
GI50 [12]: 2.57 µM
GI50 [13]: 2.57 µM
GI50 [14]: 10.5 µM
GI50 [15]: 15.5 µM
GI50 [16]: 15.1 µM
GI50 [17]: 9.77 µM
GI50 [18]: 15.1 µM
GI50 [19]: 16.6 µM
GI50 [20]: 4.37 µM
GI50 [21]: 3.24 µM
GI50 [22]: 17 µM
GI50 [23]: 6.03 µM
GI50 [24]: 6.03 µM
GI50 [25]: 2.95 µM
GI50 [26]: 6.17 µM
GI50 [27]: 5.75 µM
GI50 [28]: 4.27 µM
GI50 [29]: 8.13 µM
GI50 [30]: 10 µM
GI50 [31]: 14.1 µM
GI50 [32]: 5.5 µM
GI50 [33]: 10 µM
GI50 [34]: 20.9 µM
GI50 [35]: 10.5 µM
GI50 [36]: 24 µM
GI50 [37]: 24.5 µM
GI50 [38]: 7.08 µM
GI50 [39]: 18.2 µM
GI50 [40]: 10 µM
GI50 [41]: 1.78 µM
IC50 [42]: 0.79 µM
level, % of control at 1 µM [43]: 44.6%

COC[C@H]1OC(=O)c2coc3c2[C@@]1(C)C1=C(C3=O)[C@@H]2CCC(=O)[C@@]2(C)C[C@H]1OC(C)=O [WORTMANNIN]
IC50 [42]: 0.011 µM
inhibition [44]: Active
